Calls of active or inactive are those of the source. Unless noted, no cut-off for these calls is given here.
What was measured:
Pseudomonas aeruginosa [1] = test: Antibacterial activity against Pseudomonas aeruginosa assessed as growth inhibition at 500 uM after 2 hrs by GFP reporter gene assay; format: organism-based; conditions: in vivo
Pseudomonas aeruginosa [2] = test: Induction of nitric oxide-dependent nirS gene expression in Pseudomonas aeruginosa at 500 uM incubated for 2 hrs under dark condition by GFP reporter gene assay relative to untreated control; format: functional
[3] = Inhibition of quorum sensing system in Pseudomonas aeruginosa PAO1 MH602 harboring lasB promoter fused with GFP-ASV assessed as reduction in GFP-ASV reporter protein expression at 88 uM measured every 30 mins relative to control
In short: (§1)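 P. aeruginosa PAO1 carrying a PlasB::gfp(ASV) fusion plasmid, which makes its own AHL signals, incubated with compounds at 88.8, 29.6, 9.9, 3.3 or 1.0 μM. GFP fluorescence (RFU) read every half hour. Percent QS inhibition is the percent RFU difference between sample and untreated control, taken at the time point when control fluorescence peaks.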

[4] = Inhibition of quorum sensing system in Pseudomonas aeruginosa PAO1 MH602 harboring lasB promoter fused with GFP-ASV assessed as reduction in GFP-ASV reporter protein expression at 29 uM measured every 30 mins relative to control; in short: as §1
Pseudomonas aeruginosa [5] = test: Antibacterial activity against Pseudomonas aeruginosa PAO1 MH602 harboring lasB promoter fused with GFP-ASV assessed as growth inhibition at 88 uM measured every 30 mins by GFP-ASV reporter gene assay; format: organism-based; conditions: pseudomonas aeruginosa, in vivo, 0.5 h, 88 µM
In short: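 Cell growth of the PAO1 PlasB::gfp(ASV) reporter strain tracked as OD600 every half hour during compound incubation, alongside GFP readings. Growth is compared against the untreated control.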

[6] = Inhibition of quorum sensing system in Pseudomonas aeruginosa PAO1 MH602 harboring lasB promoter fused with GFP-ASV assessed as reduction in GFP-ASV reporter protein expression at 266 uM measured every 30 mins relative to control
[7] = Inhibition of quorum sensing system in Pseudomonas aeruginosa PAO1 MH602 harboring lasB promoter fused with GFP-ASV assessed as reduction in GFP-ASV reporter protein expression at 9.8 uM measured every 30 mins relative to control; in short: as §1
[8] = Induction of nitric oxide release in PBS buffer supplemented with L-cysteine, xanthine, xanthine oxidase assessed as nitrite release at 250 to 500 uM after 1 hr by Griess assay; format: physicochemical
In short: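 Total NO release was quantified as nitrite with Griess reagent, which detects nitrite at ≥1 μM. Because of that limit, compounds were added at 250 μM and 500 μM.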

[9] = Inhibition of quorum sensing system in Pseudomonas aeruginosa PAO1 MH602 harboring lasB promoter fused with GFP-ASV assessed as reduction in GFP-ASV reporter protein expression at 3.2 uM measured every 30 mins relative to control; in short: as §1
[10] = Inhibition of quorum sensing system in Pseudomonas aeruginosa PAO1 MH602 harboring lasB promoter fused with GFP-ASV assessed as reduction in GFP-ASV reporter protein expression measured every 30 mins; in short: as §1
Pseudomonas aeruginosa [11] = test: Antibacterial activity against Pseudomonas aeruginosa PAO1 assessed as inhibition of biofilm formation at 150 uM after 6 hrs by crystal violet staining assay relative to control; format: functional

Row | Compound | Activity (Pseudomonas aeruginosa [1]) | Activity (Pseudomonas aeruginosa [2]) | inhibition [3] | inhibition [4] | Activity (Pseudomonas aeruginosa [5]) | inhibition [6] | inhibition [7] | Activity [8] | inhibition [9] | inhibition [10] | inhibition (Pseudomonas aeruginosa [11]) | fold change (FC) (Pseudomonas aeruginosa [2])
1 | CCCC(OC(=O)CCCCCCCO[N+](=O)[O-])C1=CC(=C(Br)Br)OC1=O (stereo unspecified) | Non-toxic | inactive | 12.9% | inactive | Non-toxic | 40.6% | inactive | 1 µM | inactive | Dose-dependent effect |  | 
2 | CCCC(OC(=O)CCC(=O)N1CCN(/[N+]([O-])=N/OC)CC1)C1=CC(=C(Br)Br)OC1=O (stereo unspecified) |  |  | 39.3% | 17.7% | Non-toxic | 65.4% | 4.6% |  | inactive | Dose-dependent effect | inactive | 
3 | O=[N+]([O-])O[C@H]1CO[C@H]2[C@@H]1OC[C@H]2O[N+](=O)[O-] [ISOSORBIDE DINITRATE] | Non-toxic | inactive |  |  |  |  |  | 4 µM |  |  |  | 
4 | CCCCCCCC(O[N+](=O)[O-])C1=CC(=C(Br)Br)OC1=O (stereo unspecified) | Non-toxic | inactive | 19.2% | inactive | Non-toxic | 58.2% | inactive | Active | inactive | Dose-dependent effect |  | 
5 | CCCC(OC(=O)CO/N=[N+](\[O-])N1CCOCC1)C1=CC(=C(Br)Br)OC1=O (stereo unspecified) |  |  | 47.5% | 15.9% | Non-toxic | 72.1% | inactive |  | inactive | Dose-dependent effect | inactive | 
6 | CCCC(OC(=O)CCCO[N+](=O)[O-])C1=CC(=C(Br)Br)OC1=O (stereo unspecified) | Non-toxic | inactive | 28.6% | 12.3% | Non-toxic | 55.8% | 8% | 1 µM | inactive | Dose-dependent effect |  | 
7 | CCCC(SC(=O)CCCCCO[N+](=O)[O-])C1=CC(=C(Br)Br)OC1=O (stereo unspecified) |  |  | 10.1% | inactive | Non-toxic | 47.8% | inactive | Active | inactive | Dose-dependent effect |  | 
8 | CCCCCCCCCCCC(OC(=O)CCC(=O)N1CCN(/[N+]([O-])=N/OC)CC1)C1=CC(=C(Br)Br)OC1=O (stereo unspecified) |  |  | 6% | inactive | Non-toxic | 41.9% | inactive |  | inactive | Dose-dependent effect | inactive | 
9 | CCCCC1=C(Br)/C(=C/Br)OC1=O |  |  | 39.9% | 5.9% | Non-toxic | 75.8% | inactive |  | inactive | Dose-dependent effect |  | 
10 | CCCC(S)C1=CC(=C(Br)Br)OC1=O (stereo unspecified) |  |  | 17.9% | 4.3% | Non-toxic | 50.5% | 1.5% |  | inactive | Dose-dependent effect |  | 
11 | CCCC(SC(=O)CCCO[N+](=O)[O-])C1=CC(=C(Br)Br)OC1=O (stereo unspecified) | Non-toxic | inactive | 13.8% | inactive | Non-toxic | 54.2% | inactive | Active | inactive | Dose-dependent effect |  | 
12 | CCCC(OC(=O)CCCCCO[N+](=O)[O-])C1=CC(=C(Br)Br)OC1=O (stereo unspecified) | Non-toxic | inactive | 18.8% | 7.9% | Non-toxic | 54.1% | inactive |  | inactive | Dose-dependent effect |  | 
13 | CCCCC1=CC(=C(Br)Br)OC1=O |  |  | 34.1% | 17% | Non-toxic | 69.8% | inactive |  | inactive | Dose-dependent effect |  | 
14 | CCCC(SC(=O)CCO[N+](=O)[O-])C1=CC(=C(Br)Br)OC1=O (stereo unspecified) | Non-toxic |  | 51.5% | 33.6% | Non-toxic | 72.3% | inactive | 1 µM | inactive | Dose-dependent effect |  | 2
15 | CCCC(OC(=O)CO/N=[N+](\[O-])N(CC)CC)C1=CC(=C(Br)Br)OC1=O (stereo unspecified) |  |  | 52% | 30% | Non-toxic | 74.8% | 6.2% |  | inactive | Dose-dependent effect | inactive | 
16 | CCCC(OC(=O)CCCCCCCCCCO[N+](=O)[O-])C1=CC(=C(Br)Br)OC1=O (stereo unspecified) | Non-toxic | inactive | 21.8% | 6.2% | Non-toxic | 54.8% | inactive | Active | inactive | Dose-dependent effect |  | 
17 | CCCCCCC(O[N+](=O)[O-])C1=CC(=C(Br)Br)OC1=O (stereo unspecified) | Non-toxic | inactive | 29.9% | 9.5% | Non-toxic | 65.7% | inactive |  | inactive | Dose-dependent effect |  | 
18 | CCCC(OC(=O)CCO[N+](=O)[O-])C1=CC(=C(Br)Br)OC1=O (stereo unspecified) | Non-toxic | inactive | 62.8% | 43.1% | Non-toxic | 80.6% | 12.5% |  | inactive | Dose-dependent effect |  | 
19 | CCCCCC(OC(=O)CC(=O)N1CCN(/[N+]([O-])=N/OC)CC1)C1=CC(=C(Br)Br)OC1=O (stereo unspecified) |  |  | 41.5% | 23.7% | Non-toxic | 62.9% | 9.5% |  | inactive | Dose-dependent effect | inactive | 
20 | CCCC(O)C1=CC(=C(Br)Br)OC1=O (stereo unspecified) |  |  | 62.9% | 37% | Non-toxic | 85.8% | 16.7% |  | inactive | Dose-dependent effect |  | 
